Measurements taken from ChEMBL document CHEMBL4765360, “Design, synthesis and biological evaluation of novel potent STAT3 inhibitors based on BBI608 for cancer therapy” (Eur J Med Chem, 2020).
Activity calls are given as the source filed them. The calls are words filed in the database; no cut-off is given here.

Legend:
[1] = system: MDA-MB-231; test: Antiproliferative activity against human MDA-MB-231 cells overexpressing STAT3 assessed as reduction in cell growth incubated for 48 hrs by CCK-8 assay; type: functional, cell-based; conditions: MDA-MB-231, 48 h
Summary of the method: (§1)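 Cells seeded at 5000-7000/well and allowed to settle for 8 h at 37 °C, 5% CO2. Graded compound concentrations were then added in triplicate (DMSO <0.1%) for 48 h. Medium was replaced with 10% CCK-8 for 4 h (MDA-MB-231, MDA-MB-468) or 1 h (HepG2), and A450 was read. IC50 is mean ± SD of at least three independent experiments. HepG2 was grown in high-glucose DMEM with 10% FBS.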

[2] = system: MDA-MB-468; test: Antiproliferative activity against human MDA-MB-468 cells overexpressing STAT3 assessed as reduction in cell growth incubated for 48 hrs by CCK-8 assay; type: functional, cell-based; conditions: MDA-MB-468, 48 h; summary of the method: as §1
[3] = system: HepG2; test: Antiproliferative activity against human HepG2 cells overexpressed STAT3 assessed as reduction in cell growth incubated for 48 hrs by CCK-8 assay; type: functional, cell-based; conditions: HepG2, 48 h; summary of the method: as §1
[4] = system: MDA-MB-231; test: Effect on STAT3 expression in human MDA-MB-231 cells at 0.75 to 3 uM incubated for 24 hrs by Western blot analysis; type: functional, cell-based; conditions: dose 0.75-3 µM
Summary of the method: (§2)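 MDA-MB-231 cells treated with a range of concentrations for 24 h. RIPA lysates with PMSF, 40 µg protein/lane, on 10% SDS-PAGE, then PVDF. Blocked in 5% milk/TBST for 2 h. Primary antibodies to STAT3, p-STAT3(Y705), STAT1, p-STAT1(Y701), c-Myc and Cyclin D1 overnight at 4 °C; GAPDH as loading control. HRP secondary for 1 h; ECL detection.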

[5] = target: T1, Signal transducer and activator of transcription 1-alpha/beta (Homo sapiens) (UniProt P42224); test: Inhibition of STAT1 in human MDA-MB-231 cells assessed as reduction in STAT1 Y701 phosphorylation at 0.75 to 3 uM incubated for 24 hrs by Western blot analysis; type: cell-based; conditions: dose 0.75-3 µM; summary of the method: as §2
T1 sequence (whole entry): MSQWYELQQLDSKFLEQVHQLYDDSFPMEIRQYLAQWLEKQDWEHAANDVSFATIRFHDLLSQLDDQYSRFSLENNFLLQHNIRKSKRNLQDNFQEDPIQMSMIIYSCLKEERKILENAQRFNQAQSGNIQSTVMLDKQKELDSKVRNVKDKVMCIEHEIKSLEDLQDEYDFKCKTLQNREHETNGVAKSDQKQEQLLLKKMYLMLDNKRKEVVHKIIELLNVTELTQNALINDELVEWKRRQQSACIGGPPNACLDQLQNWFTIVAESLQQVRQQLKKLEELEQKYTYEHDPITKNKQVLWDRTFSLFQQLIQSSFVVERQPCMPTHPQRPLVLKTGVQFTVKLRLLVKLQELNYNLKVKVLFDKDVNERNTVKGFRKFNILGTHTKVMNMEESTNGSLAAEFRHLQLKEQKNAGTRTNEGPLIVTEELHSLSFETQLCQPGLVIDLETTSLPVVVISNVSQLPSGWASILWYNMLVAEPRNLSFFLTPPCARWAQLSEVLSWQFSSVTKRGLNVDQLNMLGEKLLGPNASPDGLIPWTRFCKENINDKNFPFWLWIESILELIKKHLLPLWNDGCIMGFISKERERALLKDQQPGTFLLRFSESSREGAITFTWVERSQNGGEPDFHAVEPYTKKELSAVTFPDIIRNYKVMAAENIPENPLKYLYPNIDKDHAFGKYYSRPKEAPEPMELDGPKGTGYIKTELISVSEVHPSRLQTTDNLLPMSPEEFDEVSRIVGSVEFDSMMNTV

[6] = system: MDA-MB-231; test: Effect on STAT1 expression in human MDA-MB-231 cells at 0.75 to 3 uM incubated for 24 hrs by Western blot analysis; type: functional, cell-based; conditions: dose 0.75-3 µM; summary of the method: as §2
[7] = target: T2, Signal transducer and activator of transcription 3 (Homo sapiens, UniProt P40763); test: Inhibition of STAT3 in human MDA-MB-231 cells assessed as reduction in Cyclin D1 expression incubated for 24 hrs by Western blot analysis; type: cell-based; conditions: dose 0.75-3 µM; summary of the method: as §2
T2 sequence (P40763 whole entry): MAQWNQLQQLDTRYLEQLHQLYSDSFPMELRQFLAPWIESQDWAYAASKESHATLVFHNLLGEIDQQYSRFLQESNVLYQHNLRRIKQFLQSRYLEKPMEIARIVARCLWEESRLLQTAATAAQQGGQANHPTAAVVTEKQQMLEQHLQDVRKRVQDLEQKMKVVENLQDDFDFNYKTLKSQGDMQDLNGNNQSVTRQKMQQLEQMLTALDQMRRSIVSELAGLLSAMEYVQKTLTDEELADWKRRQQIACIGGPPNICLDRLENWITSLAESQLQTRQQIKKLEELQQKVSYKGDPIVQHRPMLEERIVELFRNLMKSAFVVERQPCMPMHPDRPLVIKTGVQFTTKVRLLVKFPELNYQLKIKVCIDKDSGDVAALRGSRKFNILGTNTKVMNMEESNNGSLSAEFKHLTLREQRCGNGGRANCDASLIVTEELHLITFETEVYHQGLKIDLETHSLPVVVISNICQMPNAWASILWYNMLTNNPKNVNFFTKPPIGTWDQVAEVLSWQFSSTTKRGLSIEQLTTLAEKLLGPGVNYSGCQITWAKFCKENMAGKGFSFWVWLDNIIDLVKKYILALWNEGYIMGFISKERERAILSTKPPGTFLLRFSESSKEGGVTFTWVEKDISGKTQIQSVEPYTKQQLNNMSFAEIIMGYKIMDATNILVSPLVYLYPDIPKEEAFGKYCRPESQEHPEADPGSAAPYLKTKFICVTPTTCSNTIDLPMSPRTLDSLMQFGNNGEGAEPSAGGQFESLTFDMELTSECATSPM

[8] = target: T2, Signal transducer and activator of transcription 3; test: Inhibition of STAT3 in human MDA-MB-231 cells assessed as reduction in STAT3 Y705 phosphorylation incubated for 24 hrs by Western blot analysis; type: cell-based; conditions: dose 0.75-3 µM; summary of the method: as §2
[9] = target: T2, Signal transducer and activator of transcription 3; test: Displacement of 5-FAM-GpYLPQTV-NH2 from His-tagged STAT3 (unknown origin) (127 to 722 residues) incubated for 30 mins followed by fluorescent peptide probe addition and measured after 1 hr by fluorescence polarization based competition binding assay
[10] = target: T2, Signal transducer and activator of transcription 3; test: Inhibition of STAT3 in human MDA-MB-231 cells assessed as reduction in c-myc expression incubated for 24 hrs by Western blot analysis; type: cell-based; conditions: dose 0.75-3 µM; summary of the method: as §2

Structure (SMILES) | IC50 [1] | IC50 [2] | IC50 [3] | further results
O=[N+]([O-])c1ccc2c(c1)S(=O)(=O)C=C2 | 2640 nM | 1920 nM |  | 
CC(=O)c1cc2c(o1)C(=O)C(Nc1ccccc1)=CC2=O | 1140 nM | 1030 nM | 1540 nM | 
COc1ccc(NC2=CC(=O)c3cc(C(C)=O)oc3C2=O)c(C)c1 | 2460 nM | 2920 nM | 5900 nM | 
CC(=O)c1cc2c(o1)C(=O)C(Nc1ccc(F)cc1)=CC2=O | 3210 nM | 7770 nM | 8010 nM | 
CC(=O)c1cc2c(o1)C(=O)C(NC1CCC1)=CC2=O | 4870 nM | 8840 nM | 6750 nM | 
CC(=O)c1cc2c(o1)C(=O)C(Nc1cc(C)cc(F)c1)=CC2=O | 2620 nM | 2110 nM | 5660 nM | 
CC(=O)c1cc2c(o1)C(=O)C(NC1CCCC1)=CC2=O | 1230 nM | 2470 nM | 7170 nM | 
CC(=O)c1cc2c(o1)C(=O)C(Nc1cccc(C(F)(F)F)c1)=CC2=O | 1510 nM | 1160 nM | 1990 nM | 
COc1cc(C)c(NC2=CC(=O)c3cc(C(C)=O)oc3C2=O)c(C)c1 | 670 nM | 1530 nM | 2010 nM | 
CC(=O)c1cc2c(o1)C(=O)C(Nc1ccc(C)cc1)=CC2=O | 900 nM | 3120 nM | 1850 nM | 
COc1cccc(NC2=CC(=O)c3cc(C(C)=O)oc3C2=O)c1 | 1480 nM | 1550 nM | 2360 nM | 
CC(=O)c1cc2c(o1)C(=O)C(Nc1cccc(C)c1)=CC2=O | 2620 nM | 4540 nM | 5500 nM | 
CC(=O)c1cc2c(o1)C(=O)C(Nc1ccc(C)c(C)c1)=CC2=O | 2540 nM | 1850 nM | 8120 nM | 
CC(=O)c1cc2c(o1)C(=O)c1ccccc1C2=O [NAPABUCASIN] | 700 nM |  | 840 nM | 
CC(=O)c1cc2c(o1)C(=O)C(Nc1ccc(OC(C)C)cc1)=CC2=O | 1110 nM | 1180 nM | 1040 nM | 
COc1ccccc1NC1=CC(=O)c2cc(C(C)=O)oc2C1=O | 920 nM | 1050 nM | 2410 nM | 
CC(=O)c1cc2c(o1)C(=O)C(Nc1ccccc1C(F)(F)F)=CC2=O | 3120 nM | 1750 nM | 4040 nM | 
CC(=O)c1cc2c(o1)C(=O)C(Nc1ccccc1C)=CC2=O | 560 nM | 730 nM | 1210 nM | Activity [4]: inactive; inhibition [5]: inactive; Activity [6]: inactive; inhibition [7]: Dose-dependent effect; inhibition [8]: Dose-dependent effect; IC50 [9]: 5550 nM; inhibition ([9]; time 1.5 hrs): Dose-dependent effect; inhibition [10]: Dose-dependent effect
CC(=O)c1cc2c(o1)C(=O)C(Nc1c(C)cccc1C)=CC2=O | 1880 nM | 3300 nM | 8030 nM | 
CC(=O)c1cc2c(o1)C(=O)C(NC1CCCCC1)=CC2=O | 2880 nM | 4130 nM | 6550 nM | 
CC(=O)c1cc2c(o1)C(=O)C(NC1CCOCC1)=CC2=O | 2070 nM | 3230 nM | 6800 nM | 
CC(=O)c1cc2c(o1)C(=O)C(NC1CC1)=CC2=O | 940 nM | 1970 nM | 1830 nM | 
CC(=O)c1cc2c(o1)C(=O)C(Nc1ccc(N(C)C)cc1)=CC2=O | 1530 nM | 1830 nM | 1510 nM | 
CCc1ccccc1NC1=CC(=O)c2cc(C(C)=O)oc2C1=O | 2000 nM | 2460 nM | 3380 nM | 
CC(=O)c1cc2c(o1)C(=O)C(Nc1ccc(C(F)(F)F)cc1)=CC2=O | 3700 nM | 2270 nM | 6170 nM | 
CC(=O)c1cc2c(o1)C(=O)C(Nc1ccccc1F)=CC2=O | 2340 nM | 2000 nM | 2550 nM | 
CC(=O)c1cc2c(o1)C(=O)C(Nc1cccc(F)c1)=CC2=O | 3500 nM | 2500 nM | 5340 nM | 
